The array DNA melting data of Ke et al. (doi:10.1101/2024.01.08.574731)

Columns and labels:
[1] = folding enthalpy; higher = less favourable; fluorescence melt of hairpins on a sequencing array, two-state fit; conditions: sodium 0.088 M
Procedure, shortened: (§1)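 Hairpins were imaged by Cy3 fluorescence on a sequenced MiSeq flow cell with annealed Cy3 and quencher oligos, in 50 mM Na-HEPES pH 8.0, 25 mM NaCl, in 2.5 °C steps up to 60 °C. Bootstrapped two-state fits of normalised signals gave melting temperature and folding enthalpy. Four replicates were combined by inverse variance, and fitted temperatures were raised by 9.35 °C to match UV melts.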

[2] = melting temperature; fluorescence melt of hairpins on a sequencing array, two-state fit, raised by 9.35 °C to match UV melts; conditions: sodium 0.088 M
Procedure, shortened: as §1

Row | Sequence | folding enthalpy [1] | Tm [2]
1 | GATCTGCTGTCAGATC ((((((....)))))) | -32.2 kcal/mol | 51.6 °C
2 | GATCTGGAAGCAGATC ((((((....)))))) | -37.8 kcal/mol | 50.8 °C
3 | GATCTGGAGGCAGATC ((((((....)))))) | -31.1 kcal/mol | 48.1 °C
4 | GATCTGGCACAGATC ((((((...)))))) | -38.8 kcal/mol | 58.4 °C
5 | GATCTGGCACCAGATC ((((((....)))))) | -41.3 kcal/mol | 55.1 °C
6 | GATCTGGCATCAGATC ((((((....)))))) | -46.2 kcal/mol | 54.6 °C
7 | GATCTGGCCACAGATC ((((((....)))))) | -39.6 kcal/mol | 59.8 °C
8 | GATCTGGCGACAGATC ((((((....)))))) | -44.1 kcal/mol | 55.8 °C
9 | GATCTGGCGTCAGATC ((((((....)))))) | -31.8 kcal/mol | 50.9 °C
10 | GATCTGGCTGCAGATC ((((((....)))))) | -36.3 kcal/mol | 50 °C
11 | GATCTGGGAAACCAGACC (.(((((....))))).) | -16.1 kcal/mol | 38.5 °C
12 | GATCTGGGAAACTGGATC ((((..(....)..)))) | -26.2 kcal/mol | 35.2 °C
13 | GATCTGGGCGCAGATC ((((((....)))))) | -37.7 kcal/mol | 53.5 °C
14 | GATCTGGGCTCAGATC ((((((....)))))) | -39.3 kcal/mol | 52.8 °C
15 | GATCTGGTTCAGATC ((((((...)))))) | -36.5 kcal/mol | 49.9 °C
16 | GATCTGGTTCCAGATC ((((((....)))))) | -47.1 kcal/mol | 53.5 °C
17 | GATCTGTACTCAGATC ((((((....)))))) | -36.1 kcal/mol | 50.2 °C
18 | GATCTGTCACCAGATC ((((((....)))))) | -39.4 kcal/mol | 49.4 °C
19 | GATCTGTCAGCAGATC ((((((....)))))) | -40.7 kcal/mol | 51.7 °C
20 | GATCTGTTACCAGATC ((((((....)))))) | -42.4 kcal/mol | 50.5 °C

Row | Sequence | folding enthalpy [1] | Tm [2]
21 | GATCTGTTCACAGATC ((((((....)))))) | -35.1 kcal/mol | 56.9 °C
22 | GATCTGTTCGCAGATC ((((((....)))))) | -47.6 kcal/mol | 53.4 °C
23 | GATCTGTTGCCAGATC ((((((....)))))) | -36.9 kcal/mol | 50.5 °C
24 | GATCTGTTGGCAGATC ((((((....)))))) | -40.3 kcal/mol | 54.2 °C
25 | GATCTTAAACAAGATC ((((((....)))))) | -24.9 kcal/mol | 38.7 °C
26 | GATCTTAACGAAGATC ((((((....)))))) | -29.9 kcal/mol | 40 °C
27 | GATCTTAAGGAAGATC ((((((....)))))) | -23.1 kcal/mol | 39.1 °C
28 | GATCTTAAGTAAGATC ((((((....)))))) | -25.5 kcal/mol | 42.8 °C
29 | GATCTTAATTAAGATC ((((((....)))))) | -32.1 kcal/mol | 44.7 °C
30 | GATCTTACAGAAGATC ((((((....)))))) | -31.8 kcal/mol | 38.4 °C
31 | GATCTTACCAAAGATC ((((((....)))))) | -34.6 kcal/mol | 44.5 °C
32 | GATCTTACTGAAGATC ((((((....)))))) | -26.9 kcal/mol | 42.2 °C
33 | GATCTTAGACAAGATC ((((((....)))))) | -30.2 kcal/mol | 37.3 °C
34 | GATCTTAGGAAAGATC ((((((....)))))) | -26.5 kcal/mol | 38.6 °C
35 | GATCTTAGGAAGATC ((((((...)))))) | -30.5 kcal/mol | 43.3 °C
36 | GATCTTAGTAAGATC ((((((...)))))) | -27.6 kcal/mol | 42.5 °C
37 | GATCTTATAAAGATC ((((((...)))))) | -29.4 kcal/mol | 44 °C
38 | GATCTTATAGAAGATC ((((((....)))))) | -30 kcal/mol | 39.5 °C
39 | GATCTTATTAAAGATC ((((((....)))))) | -30.7 kcal/mol | 42.8 °C
40 | GATCTTATTAAGATC ((((((...)))))) | -34 kcal/mol | 45 °C
